According to ChEMBL document CHEMBL1132564, “Antitumor benzothiazoles. 7. Synthesis of 2-(4-acylaminophenyl)benzothiazoles and investigations into the role of acetylation in the antitumor activities of the parent amines” (J Med Chem, 1999):

Tests used:
MCF7 = test: In vitro antitumor activity against MCF-7 carcinoma cell line.; type: functional, cell-based; settings: Homo sapiens
In short: (§1)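 MTT assay, 7-day format: 250–300 cells/well, adhered 24 h drug-free, then compound 1 pM–100 μM (n = 8), final DMSO <0.25%; RPMI 1640/10% FCS, 37 °C, 5% CO2. MTT added after exposure, 4 h, formazan dissolved in DMSO–glycine (4:1), absorbance 550 nm.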

MDA-MB-468 = test: In vitro antitumor activity against MDA-468 carcinoma cell line.; type: functional, cell-based; settings: Homo sapiens; in short: as §1
Homo sapiens = test: In vitro concentration to reduce colony formation of human tumor xenografts to 30% of the control; type: functional
In short: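 Clonogenic colony-formation assay using cells from 22 human tumor xenografts, tested at 0.1, 1.0 and 10 μg/mL; colony inhibition expressed as T/C, with T/C < 30% scored active; IC70 concentration reported.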

NCI [1] = test: In vitro antitumor activity against carcinoma cell lines by 2-day assay; type: functional, Homo sapiens
In short: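 NCI panel sulforhodamine B assay: line-specific seeding, 24 h drug-free, then five 10-fold dilutions (top 10^-4 M) for 2 days; growth inhibition from protein-stain optical density change; mean log GI50 across panel.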

NCI [2] = test: In vitro antitumor activity against carcinoma cell lines by 6-day assay; type: functional, Homo sapiens
In short: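 NCI 60-cell-line panel, sulforhodamine B protein stain. Seeding density set per line's growth; 24 h drug-free incubation, then test agent at five 10-fold dilutions up to 10^-4 M for 6 days of exposure. Growth inhibition derived from change in protein-stain optical density; log GI50 reported.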

In the case of CC(=O)N(C(C)=O)c1ccc(-c2nc3ccccc3s2)cc1, the IC50 (MCF7) is reported as > 100 nM and the IC50 (MDA-MB-468) is reported as > 100 nM.

For Nc1ccc(-c2nc3ccccc3[nH]2)cc1, the IC50 (MCF7) was > 10000 nM and the IC50 (MDA-MB-468) was > 1000 nM.

In the case of O=C(CCl)Nc1ccc(-c2nc3ccccc3s2)cc1, the “Mean IC70” value (Homo sapiens) is reported as 3.5 µg/mL, the IC50 (MCF7) is reported as > 10 nM and the IC50 (MDA-MB-468) is reported as > 100 nM. The “Mean log GI50” value (NCI [1]) was -5.7 M.

In the case of Nc1ccc(-c2nc3ccccc3s2)cc1Cl, the IC50 (MCF7) is reported as < 1 nM, the IC50 (MDA-MB-468) is reported as < 1 nM and the “Mean log GI50” value (NCI [2]) is reported as -5.26 M. For the same molecule, the “Mean log GI50” value (NCI [1]) was -4.75 M.

For CC(=O)Nc1ccc(-c2nc3ccccc3s2)cc1I, the IC50 (MCF7) was > 100 nM, the IC50 (MDA-MB-468) was > 100 nM and the “Mean log GI50” value (NCI [1]) was -4.7 M.

For O=C(CCl)Nc1ccc(-c2nc3ccccc3o2)cc1, the IC50 (MCF7) was > 1000 nM and the IC50 (MDA-MB-468) was > 1000 nM.

For CC(=O)Nc1ccc(-c2nc3ccccc3s2)cc1Cl, the IC50 (MCF7) was > 10 nM, the IC50 (MDA-MB-468) was > 100 nM and the “Mean log GI50” value (NCI [1]) was -4.54 M.
